From ChEMBL document CHEMBL4130581, “Securamine Derivatives from the Arctic Bryozoan Securiflustra securifrons” (J Nat Prod, 2017)
Calls of active or inactive are those of the source. The calls are words filed in the database; no cut-off is given here.

Assays:
MRC5 [1] = experiment: Cytotoxicity in human MRC5 cells assessed as reduction in cell survival incubated for 72 hrs by MTS assay; type: cell-based; conditions: MRC5, 72 h
Summary of the method: (§1)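 Nonmalignant MRC-5 lung fibroblasts in supplemented E-MEM (10% FBS, glutamine, NEAA, pyruvate, bicarbonate) at 37 °C, 5% CO2. Seeded at 4000 cells/well and allowed 24 h to adhere. Exposed to ranging concentrations for 24 or 72 h. MTS added for 1 h, absorbance at 485 nm. Survival normalised to 1% DMSO and 0.5% Triton X-100 controls. Triplicates, three independent experiments.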

A2058 [2] = experiment: Cytotoxicity in human A2058 cells assessed as reduction in cell survival incubated for 72 hrs by MTS assay; type: functional, cell-based; conditions: A2058, 72 h
Summary of the method: (§2)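 A2058 human melanoma cells grown in D-MEM with 10% FBS and L-alanyl-L-glutamine at 37 °C, 5% CO2. Seeded at 2000 cells/well and allowed to adhere 24 h. Exposed to a range of concentrations for 4, 24, 48 or 72 h. MTS added for 1 h, then absorbance read at 485 nm. Survival normalised to 1% DMSO (negative) and 0.5% Triton X-100 (positive) controls. Triplicate wells, three independent experiments.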

HT-29 [3] = experiment: Cytotoxicity in human HT-29 cells assessed as reduction in cell survival incubated for 72 hrs by MTS assay; type: functional, cell-based; conditions: HT-29, 72 h
Summary of the method: (§3)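 HT-29 colon adenocarcinoma cells kept in RPMI with 10% FBS and L-alanyl-L-glutamine at 37 °C, 5% CO2. Seeded at 2000 cells/well and left 24 h before 72 h exposure to various concentrations. MTS reagent for 1 h, then absorbance at 485 nm. Survival scaled between 1% DMSO and 0.5% Triton X-100 controls. IC50 from eight concentration points. Means ± SD of three independent determinations.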

MCF7 [4] = experiment: Cytotoxicity in human MCF7 cells assessed as reduction in cell survival incubated for 72 hrs by MTS assay; type: functional, cell-based; conditions: MCF7, 72 h
Summary of the method: (§4)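 MCF-7 breast adenocarcinoma cells in E-MEM with 10% FBS, L-alanyl-L-glutamine, nonessential amino acids, sodium pyruvate and sodium bicarbonate at 37 °C, 5% CO2. Plated at 2000 cells/well and left 24 h, then treated 72 h across a concentration range. MTS for 1 h, read at 485 nm. Survival relative to 1% DMSO and 0.5% Triton X-100 controls. IC50 by regression on eight concentrations. Three independent experiments, mean ± SD.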

MRC5 [5] = experiment: Cytotoxicity in human MRC5 cells assessed as reduction in cell survival incubated for 24 hrs by MTS assay; type: cell-based; conditions: MRC5, 24 h; summary of the method: as §1
A2058 [6] = experiment: Cytotoxicity in human A2058 cells assessed as reduction in cell survival incubated for 24 hrs by MTS assay; type: functional, cell-based; conditions: A2058, 24 h; summary of the method: as §2
MRC5 [7] = experiment: Cytotoxicity in human MRC5 cells assessed as reduction in cell survival by MTS assay; type: cell-based; conditions: TDE = time-dependent effect; summary of the method: as §1
MCF7 [8] = experiment: Cytotoxicity in human MCF7 cells assessed as reduction in cell survival by MTS assay; type: functional, cell-based; conditions: TDE = time-dependent effect; summary of the method: as §4
HT-29 [9] = experiment: Cytotoxicity in human HT-29 cells assessed as reduction in cell survival by MTS assay; type: functional, cell-based; conditions: TDE = time-dependent effect; summary of the method: as §3
A2058 [10] = experiment: Cytotoxicity in human A2058 cells assessed as reduction in cell survival incubated for 48 hrs by MTS assay; type: functional, cell-based; conditions: A2058, 48 h; summary of the method: as §2
A2058 [11] = experiment: Cytotoxicity in human A2058 cells assessed as reduction in cell survival by MTS assay; type: functional, cell-based; conditions: TDE = time-dependent effect; summary of the method: as §2
A2058 [12] = experiment: Cytotoxicity in human A2058 cells assessed as reduction in cell survival at 0.313 to 10 uM incubated for 4 hrs by MTS assay; type: functional, cell-based; summary of the method: as §2

SMILES | IC50 (MRC5 [1]) [µM] | IC50 (A2058 [2]) [µM] | IC50 (HT-29 [3]) [µM] | IC50 (MCF7 [4]) [µM] | IC50 (MRC5 [5]) [µM] | IC50 (A2058 [6]) [µM] | Activity (MRC5 [7]) | Activity (MCF7 [8]) | Activity (HT-29 [9]) | IC50 (A2058 [10]) [µM] | Activity (A2058 [11]) | Activity (A2058 [12])
CC1(C)[C@@H](Cl)C[C@]23[C@@H]4CC(=O)N2C=CC2=NC(=O)N[C@@]21N3c1cc(Br)c(Br)cc14 | 5.3 | 2.7 | 2.5 | 2.4 |  |  |  |  |  |  |  | 
CC1(C)[C@@H](Cl)C[C@]23[C@@H]4CC(=O)N2C=CC2=NC(=O)N[C@@]21N3c1cc(Br)ccc14 | 30 | 20 | 21 | 23 |  |  |  |  |  |  |  | 
CO[C@H]1[C@H](O)C2=NC(=O)N[C@@]23N2c4cc(Br)c(Br)c(Br)c4[C@H]4CC(=O)N1[C@]42C[C@H](Cl)C3(C)C | > 50 | > 50 | > 50 | > 50 |  |  |  |  |  |  |  | 
CC1(C)[C@@H](Cl)C[C@]23[C@@H]4CC(=O)N2C=CC2=NC(=O)N[C@@]21N3c1cc(Br)c(Br)c(Br)c14 | 2.7 | 1.4 | 1.9 | 2.1 | > 10 | 2.8 | Tde | Tde | Tde | 1.8 | Tde | inactive
CC1(C)[C@@H](Cl)C[C@]23[C@@H]4CC(=O)N2C=CC2=NC(=O)N[C@@]21N3c1cc(Br)cc(Br)c14 | 9.6 | 6.7 | 10 | 8.5 |  |  |  |  |  |  |  | 
